This note sets out measurements from PubChem BioAssay.

Experiment [1] in a line: inhibitors of TNFa-induced NFkB p65 translocation, primary screen, imaging, HUVEC, MLSMR starter and 10KST1 sets (AID 438;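 active means inhibition above 20% together with a positive visual image hit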;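 further: compound added about 3h40 before a 20 min TNFalpha stimulation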;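 on inhibition: signal is the nuclear over cytoplasmic p65 intensity ratio per well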). To be noted: HUVEC TNFa-induced p65 nuclear translocation; cell count: measured here: nuclei count (cytotoxicity indicator), at 2.08 µM; inhibition: at 2 µM, stronger effect = higher value, 0% TNFa-plus-vehicle, 100% no-TNFa wells.
The nature of experiment [2]: endothelial E-selectin expression blockers – imaging, HUVEC, immunofluorescence, MLSMR starter and 10KST1 sets, primary screen (AID 487;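 active means visually confirmed hit in the image check and inhibition above 20%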;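 on inhibition: signal is fraction of cell area covered by stained E-selectin grains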;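 on nuclei count: 100% = median nuclei count of all wells on the same plate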). To be noted: HUVEC TNFalpha-induced E-selectin immunofluorescence imaging, at 2 µM; inhibition: stronger effect = higher value; nuclei count: measured here: cell number, toxicity.
The nature of experiment [3]: Primary imaging screen for DUSP6 inhibitors that restore phospho-Erk in transfected HeLa cells, chemical complementation (AID 609;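 active means compounds giving at least 50% inhibition in the cell-based MKP-3 phosphatase rescue imaging test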;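 on inhibition: phospho-Erk level distribution per well compared with pooled transfected vehicle control wells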). To be noted: HeLa MKP-3 transfected, phospho-Erk imaging KS statistic, at 10 µM, cells stimulated with TPA for 15 min.
Experiment [4] concerns the target Dual specificity protein phosphatase 6 (Homo sapiens) (UniProt Q16828). The description is as above. To be noted: HeLa MKP-3 transfected, phospho-Erk imaging KS statistic; at 10 µM; stronger effect = higher value; cells stimulated with TPA for 15 min.
For experiment [5], the target named is Voltage-gated potassium channel subunit beta-2 (Rattus norvegicus) (UniProt P62483). The experiment in a line: inhibitors of rat Kvbeta2 reductase activity – biochemical, NADPH fluorescence, primary screen (AID 622;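 active means fluorescence slope higher than the sample average by over 3 SD, cut at about -0.22 in these data, passing the limit was not always enough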;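 further: slope of raw intensity against log time taken from 70 to 1610 s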). To be noted: recombinant KvBeta, 4-cyanobenzaldehyde reduction, at 10 µM, stronger effect = higher value.
Chain of Voltage-gated potassium channel subunit beta-2 (Rattus norvegicus) (P62483 whole entry, looked up): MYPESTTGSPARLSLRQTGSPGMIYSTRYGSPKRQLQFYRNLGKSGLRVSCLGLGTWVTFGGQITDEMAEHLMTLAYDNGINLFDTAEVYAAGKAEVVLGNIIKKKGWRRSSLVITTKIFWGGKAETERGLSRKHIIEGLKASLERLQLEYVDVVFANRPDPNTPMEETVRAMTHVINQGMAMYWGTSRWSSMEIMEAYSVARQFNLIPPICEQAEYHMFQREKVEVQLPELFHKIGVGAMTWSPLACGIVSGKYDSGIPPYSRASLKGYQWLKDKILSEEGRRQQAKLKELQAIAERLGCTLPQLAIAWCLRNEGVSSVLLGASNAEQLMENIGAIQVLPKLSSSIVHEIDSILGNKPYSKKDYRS
Experiment [6] has the same target. The experiment in a line: enhancers of rat Kvbeta2 NADPH turnover – biochemical, NADPH fluorescence, primary screen (AID 623;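 active means NADPH fluorescence slope more negative than the mean of all samples by about 3 SD, 99.7% confidence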;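 further: fluorescence intensity change per second fitted from 20 to 320 s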). To be noted: Recombinant KvBeta, NADPH fluorescence decrease slope, 10 min; at 10 µM; stronger effect = lower value.
For experiment [7], the target named is Muscarinic acetylcholine receptor M4 (Homo sapiens) (UniProt P08173). Nature of the experiment: M4-linked GIRK flux change, two-sided – cell-based, HEK293 M4/GIRK, thallium flux, BTC-AM, M4 allosteric agonist project, primary screen (AID 625;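 active means fluorescence slope after compound addition differing from the mean of all tested samples at 99.7% confidence, mostly higher but some lower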;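 further: thallium influx through GIRK channels coupled to M4 in HEK293 cells with BTC-AM dye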). To be noted: at 10 µM, actives lie on both sides. Summed up: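 assay system = HEK293 cells with M4 receptor and GIRK channels | medium = pH 7.3 thallium assay buffer | doses = 10 µM final, single point | timing = cells overnight at 37 °C, BTC-AM loading 1 h, reads 2 min total | signal = BTC-AM fluorescence, 1 Hz kinetic reads | read-out = post-addition slope, 15–24 s, of baseline-normalized fluorescence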
Chain of Muscarinic acetylcholine receptor M4 (Homo sapiens) (P08173 whole entry, looked up): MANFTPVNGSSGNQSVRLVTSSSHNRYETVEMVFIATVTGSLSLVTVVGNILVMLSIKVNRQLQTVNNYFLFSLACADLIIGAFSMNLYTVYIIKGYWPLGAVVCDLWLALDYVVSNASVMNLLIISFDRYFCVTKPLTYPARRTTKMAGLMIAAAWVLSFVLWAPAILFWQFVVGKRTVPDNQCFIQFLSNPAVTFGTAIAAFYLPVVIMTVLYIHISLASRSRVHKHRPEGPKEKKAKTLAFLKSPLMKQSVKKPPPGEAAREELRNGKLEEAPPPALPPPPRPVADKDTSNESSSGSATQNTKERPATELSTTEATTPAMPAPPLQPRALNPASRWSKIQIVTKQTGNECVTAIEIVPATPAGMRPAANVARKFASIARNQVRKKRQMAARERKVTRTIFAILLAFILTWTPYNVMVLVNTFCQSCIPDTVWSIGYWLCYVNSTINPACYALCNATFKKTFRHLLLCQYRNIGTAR

Experiment [8] in a line: inhibitors of larval lipid processing in zebrafish, primary screen, whole organism, PED6 fluorescence, gall bladder and intestine (AID 686;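 active means a full or partial loss of lipid-probe fluorescence in the fish gall bladder, intestine or both, judged by eye; inactive means no fluorescence loss, or compound toxic to the fish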;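 further: larvae 5 to 7 days old with five fish per well; signal comes from phospholipase A2 cleavage of quenched PED6 carried via bile; overnight exposure to compound and PED6 before scoring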). To be noted: Zebrafish larvae PED6 lipid processing, fluorescence scoring; screened at 20 µM (by protocol). Summed up:
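Also added: quenched phospholipase substrate PED6, 100 nM final, ingested by larvae; System: zebrafish larvae, 5-7 d; Quantity: 5 larvae per well; Compound: 20 µM single dose; Schedule: overnight compound and PED6 incubation; Read-out: visual per-well fluorescence inhibition score; Measured by: By-eye fluorescence microscopy; Medium: E3.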

Experiment [9] can be described thus: loss of swimming-algae plug formation – whole organism, Chlamydomonas reinhardtii, WT vs cilia-less mutant, absorbance, 96-well, primary screen (AID 463189).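 Further: 0% = wild type cc124 cells in DMSO and 100% = ciliumless bld1 mutant cells.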 To be noted: Chlamydomonas reinhardtii gravitaxis, OD600 absorbance, 2 days; at 10 µM; stronger effect = higher value.
[10] abbreviates: measured here: cell density z-score.
The mark [11] stands for this setting: measured here: nuclear c-Myc green intensity z-score.
Setting [12] is: measured here: nuclear pErk red intensity z-score, stronger effect = higher value.

A word on the inhibition: it is the change of the read-out against control, counted positive when it falls.

Calls of active or inactive are those of the source.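 How the source made its calls, unless noted: active means inhibition at or above 50% relative to wild type and mutant plate controls; inactive means inhibition below 50%.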

Chain of Dual specificity protein phosphatase 6 (Homo sapiens) (Q16828 whole entry, looked up): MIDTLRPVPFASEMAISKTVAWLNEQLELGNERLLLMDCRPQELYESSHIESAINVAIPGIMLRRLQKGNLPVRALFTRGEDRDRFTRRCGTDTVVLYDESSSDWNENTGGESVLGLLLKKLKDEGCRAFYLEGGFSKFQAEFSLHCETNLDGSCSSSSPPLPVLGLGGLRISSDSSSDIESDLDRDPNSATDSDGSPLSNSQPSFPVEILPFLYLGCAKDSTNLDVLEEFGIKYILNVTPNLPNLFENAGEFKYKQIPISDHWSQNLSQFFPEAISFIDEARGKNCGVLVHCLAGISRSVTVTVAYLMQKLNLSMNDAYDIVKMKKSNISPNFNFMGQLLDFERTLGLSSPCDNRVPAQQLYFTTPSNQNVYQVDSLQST

`Cn1ccnc1C(O)c1ccc(OCc2ccccc2)cc1` (centres undefined): the cell count in experiment [1] is 473. Also, the inhibition was -1.1% (inactive) in [1], -18.4% (inactive) in experiment [2], 7.42% (inactive) in experiment [4] and -11.2% (inactive) in [9]. The compound further registered a nuclei count in experiment [2] of 113%. Also, the results for the z-score in [3] (setting [10]), in [3] (setting [11]) and in [3] (setting [12]) were -3.29, 1.73 and -0.207, respectively. Also, the fluorescence slope in experiment [5] is -0.487 (inactive); in experiment [7] it was 0.00541 (inactive). Further, in [6], the NADPH fluorescence slope is -0.000123 (inactive). The result in experiment [8] was inactive.

Turning to `COC(=O)c1ccc(Cn2c(O)c(N=O)c3ccccc32)o1`, the cell count in experiment [1] turned out to be 485. Moreover, the inhibition was 2% (inactive) in [1], -36.4% (inactive) in experiment [2], 7.42% (inactive) in [4] and -9.22% (inactive) in [9]. The same compound gave a nuclei count in [2] of 122%. For the same compound, the z-score in experiment [3] (setting [10]) is -2.02; in experiment [3] (setting [11]), 0.422; in experiment [3] (setting [12]), -1.72. Moreover, the fluorescence slope in [5] is -0.493 (inactive); in experiment [7] it was 0.00432 (inactive). The NADPH fluorescence slope in experiment [6] was -7e-05 (inactive). Also, in [8], the compound was classed as inactive.

In the case of `O=C(NCCc1ccccc1)/C(=N\O)c1ccccc1`, in [1], the cell count amounted to 555. Moreover, the inhibition in [1] is -5.6% (inactive); in experiment [2] it was 19.1% (inactive); in [4], 13.9% (inactive); in experiment [9], 2.81% (inactive). The nuclei count in [2] is 182%. The z-score is 1.61 in experiment [3] (setting [10]), -1.77 in [3] (setting [11]) and -0.308 in experiment [3] (setting [12]). Besides, the fluorescence slope in [5] was -0.404 (inactive); in experiment [7] it was 0.00486 (inactive). For the same compound, the NADPH fluorescence slope in [6] is -8.5e-06 (inactive). In addition, the compound was called inactive in [8].

In the case of `CCOC(=O)COn1c(=O)c(-c2ccc(OC)c(OC)c2)[n+]([O-])c2ccccc21`, in experiment [1], the cell count is 542. For the same compound, the inhibition in experiment [1] was -6% (inactive); in experiment [2] it was -40.6% (inactive); in experiment [4], -1.98% (inactive); in experiment [9], 37.5% (inactive). The same compound returned a nuclei count in experiment [2] of 142%. The results for the z-score in [3] (setting [10]), in experiment [3] (setting [11]) and in experiment [3] (setting [12]) were 0.722, -0.529 and 0.673, respectively. In addition, the fluorescence slope was -0.33 (inactive) in [5] and 0.00588 (inactive) in [7]. Moreover, the NADPH fluorescence slope in [6] is -7.7e-06 (inactive). Also, the compound was classed as inactive in experiment [8].

As to `CC1(C)Cc2c(C#N)c(N3CCN(C(=O)c4ccco4)CC3)nc(-c3ccco3)c2CS1`, the cell count in experiment [1] came to 639. For the same compound, the inhibition in experiment [1] was -0.1% (inactive); in experiment [2] it was -82.6% (inactive); in experiment [4], -4.27% (inactive); in [9] it was 3.99% (inactive). Further, the nuclei count in experiment [2] was found to be 138%. In addition, the z-score in [3] (setting [10]) was -1.4; in [3] (setting [11]), -0.121; in [3] (setting [12]), -2.48. Also, the values for the fluorescence slope in experiment [5] and in experiment [7] were -0.464 (inactive) and 0.00584 (inactive), respectively. Besides, the NADPH fluorescence slope in experiment [6] was -6.6e-05 (inactive). Besides, in experiment [8], the compound was called inactive.

In the case of `CC(C)Cc1[nH]c(=O)c(C#N)c2c1COC(C)(C)C2`, the cell count in experiment [1] is 568. The inhibition in [1] is -11.1% (inactive); in experiment [2], -69.9% (inactive); in experiment [4], -13.3% (inactive); in experiment [9] it was 23.1% (inactive). Also, the nuclei count in experiment [2] stood at 141%. Moreover, the z-score in experiment [3] (setting [10]) was 0.028; in experiment [3] (setting [11]) it was -0.951; in experiment [3] (setting [12]), -0.389. For the same compound, the results for the fluorescence slope in experiment [5] and in experiment [7] were -0.43 (inactive) and 0.00369 (inactive), respectively. The NADPH fluorescence slope in experiment [6] was -5.3e-05 (inactive). The compound was classed as inactive in [8].

For the compound `CC1(C)C2CCC1(C)C(NC(=O)CCN1CCCCC1)C2` (centres undefined), the cell count in [1] is 570. Moreover, the inhibition is -3.7% (inactive) in experiment [1], -89.2% (inactive) in experiment [2], 5.95% (inactive) in [4] and 55.5% (active) in experiment [9]. Moreover, the nuclei count in [2] stood at 163%. Besides, the values for the z-score in experiment [3] (setting [10]), in experiment [3] (setting [11]) and in [3] (setting [12]) were 0.233, 1.96 and 0.463, respectively. The results for the fluorescence slope in experiment [5] and in [7] were -0.4 (inactive) and 0.00508 (inactive), respectively. Further, the NADPH fluorescence slope in experiment [6] was -4.2e-05 (inactive). Further, the compound was classed as inactive in experiment [8].

`O=C1CC(c2ccccc2)n2nc(N3C(=O)c4ccccc4C3=O)nc2N1` (centres undefined): the cell count in experiment [1] turned out to be 397. For the same compound, the inhibition in [1] was 3% (inactive); in experiment [2] it was -72.9% (inactive); in [4] it was 2.71% (inactive); in experiment [9], 21.6% (inactive). In experiment [2], the nuclei count amounted to 114%. For the same compound, the z-score in experiment [3] (setting [10]) was 0.561; in experiment [3] (setting [11]) it was 0.157; in experiment [3] (setting [12]), -0.686. For the same compound, the fluorescence slope is -0.441 (inactive) in experiment [5] and 0.00457 (inactive) in [7]. Moreover, the NADPH fluorescence slope in [6] is -1.7e-05 (inactive). Besides, the result in experiment [8] was inactive.

For the compound `COC(=O)CSc1nc(-c2cccs2)ccc1C#N`, the cell count in experiment [1] came to 646. Also, the inhibition in experiment [1] was 1.5% (inactive); in experiment [2], -18.4% (inactive); in [4], 2.92% (inactive); in experiment [9], -2.12% (inactive). In [2], this compound returned a nuclei count of 154%. Further, the values for the z-score in [3] (setting [10]), in experiment [3] (setting [11]) and in experiment [3] (setting [12]) were 0.598, -1.62 and -0.658, respectively. For the same compound, the figures for the fluorescence slope in experiment [5] and in experiment [7] were -0.456 (inactive) and 0.00605 (inactive), respectively. For the same compound, the NADPH fluorescence slope in experiment [6] was -4.2e-05 (inactive). The result in experiment [8] was inactive.

On to `COCCn1c(SCc2c(F)cccc2Cl)nc2c1c(=O)[nH]c(=O)n2C`, for which the cell count in experiment [1] was 654. The inhibition in [1] is 3.4% (inactive); in experiment [2] it was -11.2% (inactive); in experiment [4] it was 40.7% (inactive); in experiment [9], 15.2% (inactive). The compound also showed a nuclei count in experiment [2] of 115%. The z-score in experiment [3] (setting [10]) is 1.7; in experiment [3] (setting [11]) it was -2.3; in experiment [3] (setting [12]) it was -0.397. For the same compound, the fluorescence slope in [5] is -0.44 (inactive); in [7] it was 0.00509 (inactive). Besides, the NADPH fluorescence slope in experiment [6] was -5.5e-05 (inactive). In experiment [8], the compound was classed as inactive.

As to `CCOc1ccc2c(c1)n([O-])c1c([n+]2=O)CCCC1`, in experiment [1], the cell count amounted to 345. Further, the inhibition was 6.9% (inactive) in experiment [1], -31.4% (inactive) in experiment [2], 23.4% (inactive) in [4] and 32.8% (inactive) in experiment [9]. In addition, the nuclei count in [2] was 84.7%. Besides, the z-score in [3] (setting [10]) is -0.67; in [3] (setting [11]), 0.548; in experiment [3] (setting [12]) it was -1.91. Besides, the values for the fluorescence slope in experiment [5] and in [7] were -0.4 (inactive) and 0.0052 (inactive), respectively. Also, in experiment [6], the NADPH fluorescence slope was -0.000101 (inactive). Besides, the call in [8] was inactive.

In the case of `OC1(C2(O)CC(c3ccccc3)ON2)CCCCC1` (centres undefined), the cell count in experiment [1] worked out at 713. Further, the inhibition is 6.2% (inactive) in experiment [1], -8.5% (inactive) in experiment [2], -5.81% (inactive) in [4] and 0.004% (inactive) in experiment [9]. For the same compound, in experiment [2], the nuclei count is 141%. Further, the z-score was 0.0893 in experiment [3] (setting [10]), 0.138 in experiment [3] (setting [11]) and -1.51 in experiment [3] (setting [12]). In addition, the fluorescence slope is -0.444 (inactive) in [5] and 0.00531 (inactive) in [7]. For the same compound, the NADPH fluorescence slope in experiment [6] is -3.6e-05 (inactive). The outcome in experiment [8] was inactive.

In the case of `O=C(O)C1[C@H]2C(=O)N(Cc3cccs3)C[C@]23C=C[C@H]1O3` (some centres undefined), the cell count in [1] was found to be 598. Besides, the inhibition is -10.3% (inactive) in experiment [1], -12.8% (inactive) in [2], 6.04% (inactive) in experiment [4] and -4.98% (inactive) in [9]. For the same compound, the nuclei count in [2] came to 189%. Moreover, the z-score in [3] (setting [10]) was 0.152; in experiment [3] (setting [11]), 1.12; in experiment [3] (setting [12]) it was -0.313. Besides, the fluorescence slope in [5] was -0.481 (inactive); in [7], 0.00643 (inactive). Further, the NADPH fluorescence slope in experiment [6] is -8e-05 (inactive). Also, the outcome in [8] was inactive.
